Measurements as given in ChEMBL document CHEMBL1146574, “A novel 5-HT receptor ligand and related cytotoxic compounds from an acid mine waste extremophile” (J Nat Prod, 2003).

Tests used:
Artemia = assay: Toxicity against brine shrimp; assay type: organism-based; details: in vivo
[1] = molecular target: 5-hydroxytryptamine receptor 2A (Rattus norvegicus) (UniProt P14842); assay: Displacement of [3H]ketanserin from rat 5HT2A receptor expressed in mouse NIH3T3 cells assessed as bound radiolabeled ligand remaining by liquid scintillation relative to control; assay type: cell-based
How it was run: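 Crude membranes from confluent NIH 3T3 cells stably expressing rat 5-HT2A receptor (DMEM, 10% calf serum, geneticin), prepared freshly in 50 mM Tris, 4 mM CaCl2, 10 µM pargyline, pH 7.4. Tritiated ligand 0.5 nM final; nonspecific binding with 10 µM 5-HT; test compounds at 100 µM. Triplicate 1 mL reactions, 30 min at 30 °C. Glass-fiber filtration, scintillation counting, reported as percent of control binding.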

Chain of 5-hydroxytryptamine receptor 2A (Rattus norvegicus) (P14842 whole entry): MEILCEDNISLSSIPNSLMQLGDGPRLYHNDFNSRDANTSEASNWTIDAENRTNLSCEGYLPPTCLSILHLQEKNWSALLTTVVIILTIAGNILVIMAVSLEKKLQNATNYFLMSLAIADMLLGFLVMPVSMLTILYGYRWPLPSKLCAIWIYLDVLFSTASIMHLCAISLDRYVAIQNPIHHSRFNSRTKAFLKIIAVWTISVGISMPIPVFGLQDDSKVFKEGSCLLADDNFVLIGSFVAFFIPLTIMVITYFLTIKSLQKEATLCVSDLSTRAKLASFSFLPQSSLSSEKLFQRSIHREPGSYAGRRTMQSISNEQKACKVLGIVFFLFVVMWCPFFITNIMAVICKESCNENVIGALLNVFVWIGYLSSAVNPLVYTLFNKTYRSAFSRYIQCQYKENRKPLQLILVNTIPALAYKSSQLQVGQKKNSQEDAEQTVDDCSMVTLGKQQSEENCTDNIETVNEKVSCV

Activity [1] [%]	SMILES	Activity (Artemia)
85	CC(C)=CCOc1ccc(CCO)cc1 [ETROGOL]	Toxic
11	CC(=O)OCCc1ccc(OCC=C(C)C)cc1 [ETROGOL ACETATE]	Toxic
85	COC(=O)C(Cc1ccc(OCC=C(C)C)cc1)NC(C)=O (stereo not given)	

The remaining lines, values behind:

SMILES	Activity [1] [%]	Activity (Artemia)
CC(=O)NC(Cc1ccc(OCC=C(C)C)cc1)C(=O)O (stereo not given)	85	Toxic
C[C@H]1CC[C@H]2[C@H]1C[C@H](C(C)(C)O)CC[C@@]2(C)O		Non-toxic
C=C(C)[C@@H]1CC[C@@](C)(O)[C@H]2CC[C@H](C)[C@@H]2C1		Non-toxic
C[C@H]1CC[C@H]2[C@H]1C[C@]1([C@@H](C)CO)CC[C@]2(C)O1		Non-toxic
